Screens (PubChem BioAssay)
The list is not random: actives were taken first. Their share in the collection is about 8.8%.
M1 agonist: activates the M1 muscarinic receptor | CHO-M1 cells, Fluo-4 calcium fluorescence, agonist mode; stronger effect = higher value | B-score at 10 µM | 64,000 compounds, 3% hits;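 active = fluorescence rise, raw or as B-score row- and column-corrected plate score, outside the 99.7% band of its plate's samples, either direction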
S1P1 ag pot: agonists and agonism potentiators of human S1P1 receptor; AID 449; S1P1 CRE-bla cells, forskolin, beta-lactamase FRET, potentiator mode; S1P1 agonist co-added at EC20, 2 nM; 100% = saturating reference agonist, 0% = basal; P21453; 56,000 compounds, 0.57% hits; activation, % at 9.5 µM;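 active = activation above a cutoff set at the mean activation of all tested compounds plus 3 SD, cut at about 54% in these data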;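 also: forskolin at 4 µM as EC80 and the EC20 agonist is SEW2871; 100% = SEW2871 at its EC100 plus forskolin at EC80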
SF1 activator: activators of human nuclear receptor SF-1. CHO-K1 Gal4-SF-1 LBD luciferase reporter; % increase over DMSO SF-1-specific signal. 65,000 compounds, 1.9% hits. Q13285. activation, % at 10 µM;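 active = activation above the mean activation of all tested compounds plus 3 SD, cut at about 50% in these data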
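Material: CHO-K1 cells with Gal4–hSF-1 LBD chimera plus Gal4-driven luciferase / Input: 4,000 CHO-K1 cells per well / Incubation: compound exposure 20 h at 37 °C / Signal: luminescence read 15 min after SteadyLite luciferase reagent, after room-temperature equilibration / Read-out: percent activation versus DMSO / Benchmarks: DMSO negative control and −SF1 background wells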
S1P3 ag: activates the human S1P3 receptor; AID 373; S1P3 NFAT-BLA reporter cells, agonism, FRET ratio; relative to 1 µM S1P, basal subtracted; 60,000 compounds, 0.1% hits; activation, % at 4.5 µM; Q99500;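 active = activation above the screen-wide mean plus 3 SD, cut at about 4.5% in these data, passing the limit was not always enough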
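Material: Human S1P3 NFAT-BLA reporter CHO cells | Incubation: Overnight plating, 4 h compound 37 °C, 2 h substrate RT | Signal: FRET β-lactamase substrate fluorescence, excitation 405 nm, 460/535 nm emission ratio, background-subtracted | Compound: 4.5 µM final, single dose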
M1 antag: M1 muscarinic receptor (rat) antagonism; B-score at 10 µM; 64,000 compounds, 3.4% hits; AID 628; CHO-M1 cells, Fluo-4 calcium, ACh EC80 antagonist mode; stronger effect = lower value;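 active = calcium fluorescence response, raw or row-and-column corrected B-score, differing from the plate sample mean either way at a set confidence level, mostly lower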
RORA act: activates the human nuclear receptor RORA; P35398; CHO-K1 Gal4-RORA LBD luciferase reporter, luminescence; percent increase over mock-subtracted basal signal; activation, % at 10 µM; 65,000 compounds, 1.5% hits; AID 560;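 active = activation above the mean of all tested compounds plus 3 SD, cut at about 49% in these data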;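 also: 0% = DMSO-treated RORA cells and 100% = added signal equal to DMSO minus mock-transfected cells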
Target sequence (P35398 whole entry, looked up, the tested form may be a part): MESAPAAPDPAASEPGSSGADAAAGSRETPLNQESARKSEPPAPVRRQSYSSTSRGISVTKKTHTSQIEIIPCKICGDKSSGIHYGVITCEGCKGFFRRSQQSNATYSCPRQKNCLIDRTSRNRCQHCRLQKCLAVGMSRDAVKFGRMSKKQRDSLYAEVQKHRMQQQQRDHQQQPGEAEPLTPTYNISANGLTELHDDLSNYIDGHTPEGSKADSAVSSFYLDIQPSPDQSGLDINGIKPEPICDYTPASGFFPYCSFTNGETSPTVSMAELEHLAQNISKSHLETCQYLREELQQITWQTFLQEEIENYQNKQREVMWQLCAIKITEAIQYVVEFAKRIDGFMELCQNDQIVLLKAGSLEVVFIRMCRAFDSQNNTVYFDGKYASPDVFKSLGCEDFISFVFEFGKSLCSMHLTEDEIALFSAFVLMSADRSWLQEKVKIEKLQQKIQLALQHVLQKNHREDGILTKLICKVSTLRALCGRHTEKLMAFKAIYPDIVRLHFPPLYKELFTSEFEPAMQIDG
M1 antag confirm: M1 muscarinic receptor (rat) antagonism, confirmed; shares compounds with M1 antag; CHO-M1 cells, Fluo-4 calcium, ACh EC80 antagonism; stronger effect = lower value; calcium response (max-min fluorescence) at 10 µM; 1,700 compounds, 43% hits;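 active = calcium response below the same-plate mean of wells given acetylcholine alone at its 80%-effect dose, minus 3 SD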;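 also: raw fluorescence intensity difference in arbitrary instrument units and not normalized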
mGluR4 antag: mGluR4 (human) activity, M1 antagonist secondary assay; shares compounds with M1 antag; CHO-mGluR4 calcium flux, Fluo-4 fluorescence, glutamate EC80; stronger effect = lower value; fluorescence response (max-min) at 10 µM; 1,700 compounds, 0.9% hits; AID 678;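 active = fluorescence response below the plate's average for near-maximal glutamate wells, less 3 SD of those wells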;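 also: raw unnormalized fluorescence span taken in the window right after glutamate addition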
Numbers without * were called inactive; · = not tested or not shown.

SMILES	M1 agonist	S1P1 ag pot	SF1 activator	S1P3 ag	M1 antag	RORA act	M1 antag confirm	mGluR4 antag
CCOC(=O)N1CCN(S(=O)(=O)N(C)C)CC1	0.67	-17	-8	0	-0.065	-13	·	·
O=C1CC(c2ccco2)CC(O)=C1C=NCC1CCNCC1 (stereo not given)	-0.012	18	1	-2	-3.8*	-32	462*	226
Cn1c(COc2ccc3ccccc3c2)nnc1SCC(N)=O	-0.32	1	-13	-1	-0.16*	-7	516	171
CCN(C#N)c1nc(NC(C)C)nc(NC(C)C)n1	0.43	-10	4	0	-3.5*	-23	607	246
Cc1c(C(=O)N(C)Cc2ccccc2)oc2ccc(S(=O)(=O)N3CCCC3)cc12	2.5	·	7	·	-2.3*	3	590	249
COc1ccc(CN2CCCC(C(=O)N(C)Cc3ccccc3)C2)cc1OC (stereo not given)	-0.011	-29	1	0	-0.53	9	·	·
CCOc1ccc(-c2noc(CCC(=O)O)n2)cc1	-0.66	24	-53	0	-0.87*	-54	638	240
O=C(CCN1CCN(c2ccccc2F)CC1)Nc1ccc2c(c1)OCO2	0.41	-5	-13	0	-0.21	-3	·	·
COc1cc(Br)cc(CN2CCN(C/C=C/c3ccccc3)CC2)c1O	-0.81	·	8	0	-16*	-5	48*	222
CCN(CC)CCCNC(=O)c1cc(-c2ccc(Cl)c(Cl)c2)on1	-0.87	-25	0	-1	-3*	2	474*	176
Cc1ccc(-c2nnc3sc(C4COc5ccccc5O4)nn23)cc1 (stereo not given)	0.31	-10	5	-1	-3.4*	-9	476	223
O=C(OCn1nnc2ccccc2c1=O)c1ccc2c(=O)n3c(nc2c1)CCC3	0.16	-17	0	0	1.2	-5	·	·
CC(=O)CC1OC(=O)C(Br)=C1NCc1ccccc1 (stereo not given)	-0.78	-40	-79	-1	-2.3*	-63	669	225
COc1ccc(C2CC(C(F)(F)F)n3ncc(C(=O)O)c3N2)cc1OC (stereo not given)	-0.15	-6	-17	-1	-3.1*	7	627	246
O=C1CC(N2CCN(S(=O)(=O)c3ccc(Cl)cc3)CC2)C(=O)N1CCc1ccccc1 (stereo not given)	·	20	14	0	·	-3	·	·
Cc1ccc(Cl)cc1N1CCN(C(=O)CCS(=O)(=O)c2cccc3nonc23)CC1	-0.87	·	-14	·	-0.18	-22	·	·
CCC(=O)N1CCN=C1SCc1ccc(Cl)cc1	-0.83	10	-6	-1	-0.23	10	·	·
COCCNC(=O)CN1CCC(n2c(C)nc3cc(C(F)(F)F)ccc32)CC1	-0.91	-11	-6	0	-0.61	1	·	·
O=C(Oc1ccc(-c2nnco2)cc1)N1CCCCC1	-0.036	-10	41	-1	0.34	11	·	·
CCn1nc(C)c(NC(=O)CCCSc2nc(-c3ccco3)cc(C(F)(F)F)n2)c1C	-0.41	12	-1	-1	0.052	0	·	·
CCc1ccc(CN(C)CCc2ccccn2)cc1	0.34	12	6	-1	-7.3*	-17	357*	208
CC(=O)Nc1nc(C)nc(C)c1C(C)=O	0.12	0	-11	0	0.056	-4	·	·
Cc1cc(C)c2c(CN3CCN(C/C=C/c4ccccc4)CC3)cc(=O)oc2c1	-0.86	8	-8	-1	-3.6*	15	259*	223
CN(CCC#N)C(=O)COC(=O)c1ccc(Cl)c(S(N)(=O)=O)c1	0.32	-7	1	0	-12*	-4	642	226
Cc1csc(NC(=O)c2ccccc2C(=O)O)n1	-0.17	0	23	0	-3*	0	605	254
SMILES	M1 agonist	S1P1 ag pot	SF1 activator	S1P3 ag	M1 antag	RORA act	M1 antag confirm	mGluR4 antag
O=C(CN(CCc1ccccc1)C(=O)CNS(=O)(=O)c1ccc(F)cc1)NCC1CCCO1 (stereo not given)	0.074	-4	-10	0	-2.3*	15	642	238
Cc1cccc(Nc2ccccc2C(=O)OCC(=O)N2CCOCC2)c1C	1	-5	-4	-1	-4.2*	-23	531	205
CC(CN(C)Cc1ccccc1)OC(=O)c1ccc2c(c1)OCCO2 (stereo not given)	0.61	·	17	·	-3.2*	16	323*	223
CN(C(=O)c1cc2sccc2n1C)C1CCCCC1	0.75	28	2	0	-3.2*	1	628	236
Cc1nc2c(C(=O)N3CCN(c4ccccn4)CC3)cnn2c(C)c1Cc1cccc(Cl)c1	2.2	20	-8	-1	-2.3*	4	606	249
COc1ccc(OC)c(NC(=O)Cc2nn(C)c(=O)c3ccccc23)c1	-0.19	0	-12	-1	-0.52	-12	·	·
OCCN1CCN(Cc2cccc(Oc3ccc(Cl)cc3)c2)CC1	-1	-38	-19	-1	-2.9*	-1	378*	187
O=C(O)c1n[nH]c2ccccc12	·	·	-6	·	·	-4	·	·
CSc1nc(N(CCO)CCO)c2sc3nc(-c4ccco4)c4c(c3c2n1)CCC4	-0.89	·	-7	·	-3.9*	-10	524	273
COC(=O)N1CC(c2ccccc2)CC1=O (stereo not given)	-0.031	-17	10	-1	-2.3*	-16	694	253
Cc1ccc(N2C(=O)C(Cl)=C(Nc3c(C)n(C)n(-c4ccccc4)c3=O)C2=O)cc1	0.098	-12	-5	0	-5.7*	6	133*	265
CC(=O)c1cccc(NC(=O)c2cc3nc(C)cc(C)n3n2)c1	0.64	·	37	-1	0.083	6	·	·
CCn1c(SCC(N)=O)nnc1-c1cc2c(C)nn(-c3ccccc3)c2s1	0.75	-22	-3	0	-2.7*	-15	489	160*
Cc1cc(/C=N/n2cnnc2)c(C)n1-c1ccc(OCc2ccc(F)cc2)cc1	0.4	142*	-86	-2	-2.4*	-70	503*	247
CCOC(=O)c1oc2ccc(CNCCO)c(Cl)c2c1C	-0.76	-13	66*	0	-1.9*	19	519*	212
CCCc1cc(=O)n2[nH]c(C)nc2n1	0.69	-6	-9	0	-0.63	4	·	·
